Paper PMC2441798 (Nucleic Acids Research, 2008)
One block for each compound: values may come before it. Peptide text beside a SMILES is read from it.

What was measured:
[1] = system: PlcRII; assay: plcA'-lacZ β-galactosidase assay in 407; format: cell-based, Bacillus thuringiensis; conditions: 2 µM peptide, 1 h
Outline: (§1)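 Reporter strain 407 (plcA′Z ΔplcR–papR), carrying plcR on plasmid pHT304 under its own promoter, grown in LB without antibiotics at 37°C with vigorous shaking to stationary-phase onset T0 (OD600 3 ± 0.3). Cultures split into 12 ml fractions. Cognate synthetic PapR penta- or heptapeptide added at 2 µM final, then 1 h incubation. 2 ml pelleted for β-galactosidase assay. Each assay run at least three times.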

[2] = system: PlcRIV; assay: plcA'-lacZ β-galactosidase assay in 407; format: cell-based, Bacillus thuringiensis; conditions: 2 µM peptide, 1 h
Outline: as §1

[3] = system: PlcRIII; assay: plcA'-lacZ β-galactosidase assay in 407; format: cell-based, Bacillus thuringiensis; conditions: 2 µM peptide, 1 h
Outline: as §1

[4] = system: PlcRI'III; assay: plcA'-lacZ β-galactosidase assay, chimeric PlcRI'III; format: cell-based, Bacillus thuringiensis; conditions: 2 µM heptapeptide, 1 h, PlcRI'III chimera
Outline: (§2)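 Reporter strain Bacillus 407 (plcA′Z ΔplcR–papR), which carries a plcA promoter–lacZ fusion, was complemented with pHT304-based plasmids carrying modified plcR genes under their own promoter. Cultures were grown in LB without antibiotics at 37°C with vigorous shaking to stationary-phase onset (OD600 3 ± 0.3), then split into 12 ml fractions. Synthetic peptide was added to 2 µM final for 1 h. β-galactosidase was assayed on 2 ml pellets, with at least three repeats.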

[5] = molecular target: T1, PlcR (Bacillus thuringiensis, UniProt Q45782); assay: Steady-state fluorescence anisotropy binding titrations
T1 sequence (Q45782 1-285): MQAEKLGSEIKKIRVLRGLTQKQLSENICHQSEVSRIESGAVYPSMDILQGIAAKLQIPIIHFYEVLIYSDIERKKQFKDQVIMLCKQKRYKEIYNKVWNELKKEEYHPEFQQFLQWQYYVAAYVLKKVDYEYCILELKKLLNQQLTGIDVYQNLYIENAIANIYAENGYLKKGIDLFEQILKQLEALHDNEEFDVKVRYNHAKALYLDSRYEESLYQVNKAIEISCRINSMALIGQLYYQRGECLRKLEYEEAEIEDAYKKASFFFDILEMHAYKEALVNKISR

[6] = system: PlcRI'II; assay: plcA'-lacZ β-galactosidase assay, chimeric PlcRI'II; format: cell-based, Bacillus thuringiensis; conditions: 2 µM heptapeptide, 1 h, PlcRI'II chimera
Outline: as §2

[7] = system: PlcRA278K; assay: plcA'-lacZ β-galactosidase assay, PlcRA278K mutant; format: cell-based, Bacillus thuringiensis; conditions: 2 µM heptapeptide, 1 h; similar to PlcRI'II response
Outline: as §2

Compound: NEVPFEF
activation of plcA'lacZ expression (in words) [3]: activated | activation of PlcRI'III (in words) [4]: not activated

Compound: SDMPFEF
activation of plcA'lacZ expression (in words) [1]: activated | activation greater than that of wild-type PlcRI by PapRI [6]: about 2 fold | activation less than that of PlcRII by PapRII [6]: 2 fold | activation of PlcRA278K (in words) [7]: activated

Compound: VPFEF
activation of plcA'lacZ expression (in words) [3]: activated

Compound: NELPFEF
activation of PlcRI'III (in words) [4]: partly restores

The next lines start with the values.

activation of plcA'lacZ expression (in words) [1]: activated
Compound: MPFEF

activation of plcA'lacZ expression (in words) [2]: activated
Compound: SDLPFEH

Kd [5]: 41 µM
Compound: CC(C)C[C@H](N)C(=O)N1CCC[C@H]1C(=O)N[C@@H](Cc1ccccc1)C(=O)N[C@@H](CCC(=O)O)C(=O)N[C@@H](Cc1ccccc1)C(=O)O [LPFEF] (H-LPFEF-OH)

Kd [5]: 25 µM
Compound: CC(C)C[C@H](NC(=O)[C@H](CC(=O)O)NC(=O)[C@H](C)N)C(=O)N1CCC[C@H]1C(=O)N[C@@H](Cc1ccccc1)C(=O)N[C@@H](CCC(=O)O)C(=O)N[C@@H](Cc1ccccc1)C(=O)O [ADLPFEF] (H-ADLPFEF-OH)

activation of plcA'lacZ expression (in words) [2]: activated
Compound: LPFEH
